# From PubChem
# In the library only some 1.8% were active in any assay of this set; here they are far more common.
# mABHD4 FP: ABHD4 inhibitors, primary screen, biochemical, fluorescence polarization, mouse | inhibition, % at 8.92 µM | AID 720543, 2013 | actives 0.54% (n = 370,000) | purified mABHD4, FP-Rh probe fluorescence polarization;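 active means inhibition exceeding the mean over every tested compound plus 3 SD, cut at about 30% in these data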;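 further: 0% = plate median of compound wells and 100% = S159A mutant with DMSO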
#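 Material: mouse ABHD4 enzyme, wild type; Benchmarks: S159A mutant high control, sample median low control; Buffer or medium: HEPES pH 7.0, NaCl, Pluronic buffer; Signal: fluorescence polarization; Read-out: percent inhibition of probe binding, normalized to plate controls; Timing: pre-incubation 45 min, probe exposure 60 min, at 25 °C; Dosing: 8.92 µM, single dose.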
# ARNT-TACC3 inh: disruptors of ARNT/TACC3 protein interaction, primary screen, biochemical, AlphaScreen, single concentration; Transforming acidic coiled-coil-containing protein 3 (Homo sapiens), Q9Y6A5; AlphaScreen His-ARNT PAS-B/GST-TACC3 binding, luminescence; TACC3 fragment carries E629A point mutation; inhibition, % at 9.99 µM; actives 0.66% (n = 390,000); AID 623870, 2012;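 active means mean inhibition of replicates at least 50% and at least half of replicates each reaching 50%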;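 further: 0% = complete ARNT plus TACC3 wells and 100% = ARNT alone without TACC3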
# HTRA1 inhibitor: HTRA1 serine protease inhibitors, primary screen, biochemical, fluorescence polarization, HTS | actives 0.5% (n = 340,000) | recombinant HTRA1, FP-rhodamine activity-based probe | inhibition, % at 5.96 µM | AID 504803, 2011; in the data active means inhibition above about 36%;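 further: 0% = enzyme with DMSO and 100% = wells lacking enzyme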
# TCR-CD3 inh: inhibitors of human TCR-CD3 interaction, primary screen, biochemical, fluorescence, TAMRA-labeled TCR probe; T-cell receptor (TCR); inhibition, % at 9.4 µM; actives 0.37% (n = 360,000); in the data active means inhibition above about 19%;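 further: recombinant mutant TCR 2C K166C tagged with TAMRA read by polarization; 0% = receptor in buffer alone and 100% = receptor with positive control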
# SIAE primary: human SIAE inhibitors, primary screen, biochemical, fluorescence polarization, FP-Rh probe, 1536-well HTS | SIAE FP-Rh probe binding | inhibition, % at 9.66 µM | actives 0.69% (n = 370,000) | AID 1053197, 2014;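 active means inhibition above a cutoff: mean of compounds within the control limits plus 3 SD of those, cut at about 17% in these data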;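 further: 0% = plate median of compound wells and 100% = probe without SIAE protein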
# Target sequence (Q9HAT2 whole entry, looked up): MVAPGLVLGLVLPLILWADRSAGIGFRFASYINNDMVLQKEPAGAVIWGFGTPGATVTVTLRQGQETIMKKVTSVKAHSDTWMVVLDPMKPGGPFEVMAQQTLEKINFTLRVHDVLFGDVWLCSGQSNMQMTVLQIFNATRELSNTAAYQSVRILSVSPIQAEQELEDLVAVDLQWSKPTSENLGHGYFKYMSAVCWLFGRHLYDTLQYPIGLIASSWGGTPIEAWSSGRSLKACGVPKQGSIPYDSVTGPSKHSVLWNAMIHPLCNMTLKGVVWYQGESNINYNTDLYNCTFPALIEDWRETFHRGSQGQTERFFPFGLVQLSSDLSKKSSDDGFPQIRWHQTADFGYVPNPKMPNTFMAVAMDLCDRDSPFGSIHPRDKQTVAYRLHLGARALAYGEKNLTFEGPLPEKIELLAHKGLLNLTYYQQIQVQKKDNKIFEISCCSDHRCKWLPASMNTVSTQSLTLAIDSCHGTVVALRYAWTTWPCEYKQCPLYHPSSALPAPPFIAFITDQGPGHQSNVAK
# SIAE confirm: human SIAE inhibitors, retest, confirmation, biochemical, fluorescence polarization, FP-Rh probe, triplicate | shares compounds with SIAE primary | SIAE FP-Rh activity-based probe | inhibition, % at 9.66 µM | actives 13% (n = 2,300);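 active means mean inhibition of the replicates above the hit cutoff set in the primary screen, cut at about 17% in these data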;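 further: 0% = SIAE with DMSO and probe and 100% = probe without SIAE; inhibitors lower polarization as more probe stays unbound to SIAE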
# * marks the source's active call; other numbers are inactive results; · = not tested or not shown.
SMILES,mABHD4 FP,ARNT-TACC3 inh,HTRA1 inhibitor,TCR-CD3 inh,SIAE primary,SIAE confirm
CO[C@H]1CN(C)C(=O)c2cc(NC(C)=O)ccc2OC[C@H](C)N(Cc2ccccn2)C[C@@H]1C,·,-8,·,·,·,·
CCc1ccc(NC(=O)Nc2ccc3c(c2)N(C)C(=O)CS3)cc1,4,-22,-17,5,24*,1
O=C(N/N=C\c1ccc(O)c([N+](=O)[O-])c1)C1COc2ccccc2O1 (configuration not stated),2,9,5,-2,12,·
Cc1ccc(C(=O)N2CCC(C(=O)NCc3ccco3)CC2)cc1,-4,·,5,-4,1,·
Nc1c(/C=C2/C=CC(=O)C(O)=C2)c(=O)nc2sc(CC(=O)N3CCCC3)nn12,19,4,10,16,4,·
CCCN(C)C[C@H]1Oc2cc(-c3ccccc3)ccc2S(=O)(=O)N([C@H](C)CO)C[C@H]1C,·,1,·,·,·,·
Cc1ccccc1NC(=O)COC(=O)C1(C)CC1(Cl)Cl (configuration not stated),-2,·,-5,7,19*,12
Cc1ccccc1Cn1c(=N)n(CC(=O)c2ccco2)c2ccccc21,6,-27,-5,3,22*,3
COc1ccc(/C=C2/C(=O)ON=C2C)cc1Cl,4,-7,4,-2,22*,4
CCCCCCCCn1ccc(=N)cc1,2,-1,6,2,-3,·
O=C(C1CCC1)N1CCCCN2[C@@H](CO)[C@H](c3ccc(C#CC4CCCC4)cc3)[C@@H]2C1,·,12,·,·,·,·
Cc1csc(=O)n1CC(=O)OCC(=O)NC(C)c1ccc(F)cc1 (configuration not stated),0,2,5,-3,19*,3
CCOC(=O)COc1cc(N2C(=O)CSCC2=O)c(Cl)cc1Cl,-13,-5,-3,-1,71*,3
O=C(CCN1C(=O)/C(=C/c2ccccc2Cl)SC1=S)NNC(=O)c1cccnc1,-9,-13,1,5,-8,·
CC(C)C1OC2(C)OC(=N)C1(C#N)C(C#N)(C#N)C2c1ccccc1 (configuration not stated),35*,-10,7,18,22*,10
CC(=O)NNc1cc(N2CCOCC2)nc(N2CCOCC2)n1,10,1,7,13,25*,0
C[C@@H]1CN([C@H](C)CO)C(=O)Cc2cc(NC(=O)Nc3ccccc3)ccc2O[C@H]1CN(C)C(=O)Nc1cccc2ccccc12,·,2,·,·,·,·
C[C@H]1CN([C@@H](C)CO)C(=O)Cc2cc(NC(=O)Cc3ccccc3)ccc2O[C@H]1CN(C)CC1CCCCC1,·,37,·,·,·,·
CCOC(=O)C1=Nc2ccccc2C1=[N+]=[N-],5,-2,-12,-7,-4,·
O=C(C[C@H]1C=C[C@H](NC(=O)Nc2ccc(C(F)(F)F)cc2)[C@H](CO)O1)NCc1cccc(F)c1,·,-1,·,·,·,·
C[C@@H]1CN([C@H](C)CO)C(=O)c2cc(/C=C/c3ccccc3)cnc2O[C@H]1CN(C)C(=O)c1ccc2c(c1)OCO2,·,4,·,·,·,·
CCCC#Cc1cnc2c(c1)C(=O)N([C@@H](C)CO)C[C@@H](C)[C@H](CN(C)C(=O)NC1CCCC1)O2,·,1,·,·,·,·
Cc1noc(C)c1NC(=O)N(C)C[C@@H]1Oc2ccc(NS(=O)(=O)c3cccs3)cc2C(=O)N([C@@H](C)CO)C[C@H]1C,·,-22,·,·,·,·
CCCCNc1c(-c2cccc(SC(C)CC)c2)nc2ccc(Cl)cn12 (configuration not stated),9,-1,-1,2,6,·
CCn1nnnc1NCc1ccc(SC)cc1,6,-5,8,-1,17*,8
CCOC(=O)c1sc(Nc2nc3c(OC)cccc3s2)cc1C,9,21,-2,-6,19*,1
O=C(COc1ccc2ccc(=O)oc2c1)NC1CCCC1,3,·,2,-11,-3,·
